In the library only some 1.6% were active in any assay of this set; here they are far more common.
p97 ATPase inh: inhibitors of human p97 ATPase; P55072; recombinant p97 ATPase, Kinase-Glo ATP luminescence, 3 h; inhibition, % at 8 µM; 220,000 tested, 0.42% active; in the data active means inhibition above about 15%;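 further: 0% = DMSO vehicle and 100% = wells lacking enzyme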
p47phox inh: blocks human p47phox regulatory protein of NADPH oxidases; P14598; p47phox/p22phox peptide binding, fluorescence polarization, 2 h; inhibition, % at 24.7 µM; 220,000 tested, 0.53% active;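 further: 0% = p47phox with labelled peptide and 100% = labelled peptide alone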
14-3-3 Bad PPI: disrupts binding of bovine 14-3-3 zeta to phospho-Bad peptide; P63103; TR-FRET 14-3-3zeta/Dy647-pBad peptide displacement, 1 h; inhibition, % at 21.7 µM; 220,000 tested, 0.71% active; AID 781;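 active means inhibition above about 70%, limit read from the data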;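 further: 0% = full 14-3-3 plus peptide FRET controls and 100% = background without 14-3-3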
Target sequence (P63103 whole entry, looked up): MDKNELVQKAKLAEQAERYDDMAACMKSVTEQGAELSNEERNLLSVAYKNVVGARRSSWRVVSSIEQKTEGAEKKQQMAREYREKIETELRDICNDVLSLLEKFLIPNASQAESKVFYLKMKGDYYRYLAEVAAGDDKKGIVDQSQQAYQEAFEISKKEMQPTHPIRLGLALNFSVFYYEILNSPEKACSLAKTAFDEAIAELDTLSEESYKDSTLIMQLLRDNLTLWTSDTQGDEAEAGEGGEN
Tb MetRS inh: Trypanosoma brucei MetRS inhibition; purified T. brucei MetRS, ATP depletion, Kinase-Glo luminescence; inhibition, % at 11.9 µM; 360,000 tested, 0.4% active;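 active means inhibition above a per-plate cutoff of the control wells' mean inhibition plus 3 SD, cut at about 5.5% in these data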;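 further: 0% = DMSO wells median and 100% = median of wells with control inhibitor compound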
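Material – parasite MetRS enzyme · Medium – HEPES-MgCl2-KCl buffer plus DTT, spermine, BSA, pyrophosphatase · Reagent – ATP, methionine and E. coli bulk tRNA substrates · Times – 15 min enzyme-compound preincubation, 2 h reaction, 10 min detection, 25 °C · Measured by – luminescence of leftover ATP · Evaluation – percent inhibition relative to median high and low control wells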
eIF4E-4G inh: blocks eIF4E binding to eIF4G | inhibition, % at 21.7 µM | TR-FRET eIF4E-eIF4GI(517-606) binding, 2 h | 220,000 tested, 0.37% active;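 further: 0% = full FRET control wells and 100% = background wells lacking eIF4GI fragment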
UBC9 SUMO inh: SUMOylation inhibition. P63279. HTRF SUMOylation assay, SAE1/SAE2 + UBC9, in vitro. inhibition, % at 35 µM. 290,000 tested, 0.36% active. AID 2006; in the data active means inhibition above about 50%, passing the limit was not always enough
Target sequence (P63279 whole entry, looked up): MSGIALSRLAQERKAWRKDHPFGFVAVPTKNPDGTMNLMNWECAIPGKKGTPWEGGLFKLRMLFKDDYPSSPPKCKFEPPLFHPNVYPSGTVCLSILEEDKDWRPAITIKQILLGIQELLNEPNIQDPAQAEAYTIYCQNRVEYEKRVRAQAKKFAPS
Starred values were filed as active, the others as inactive; ! = not confirmed by another sample; [ ] = another dose, or the depositor's remark.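 How the source made its calls, unless noted: active means inhibition above about 30% (limit read from the data); inactive means the rest.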

For c1cncc(C2Nc3cccc4cccc(c34)N2)c1 the results were p97 ATPase inh 4, p47phox inh 2, 14-3-3 Bad PPI -4, Tb MetRS inh -1, eIF4E-4G inh 2 and UBC9 SUMO inh 63*!.
COC(=O)c1c(C)[nH]c(C(=O)C(C)[N+]23CCN(CC2)CC3)c1C (stereo not drawn) was read as p97 ATPase inh 1, p47phox inh -4, 14-3-3 Bad PPI 81*, Tb MetRS inh 0, eIF4E-4G inh 13 and UBC9 SUMO inh -2.
Cc1ccc(CN(Cc2ccccc2)C(=S)NCC(=O)N2CCC3(CC2)OCCO3)o1 was read as p97 ATPase inh -4, p47phox inh -2, 14-3-3 Bad PPI -5, Tb MetRS inh -1, eIF4E-4G inh 80* and UBC9 SUMO inh 31.
Screening CCC(C)(O)C(=O)OC1C(=O)OC2CC3C(C)=CC(O)C(O)C3(C)C3C4(O)OCC23C1C(C)C4O (stereo not drawn) returned Tb MetRS inh 0.
Screening C=CCN1C(=O)/C(=C/c2ccc(Br)s2)C(=O)NC1=S returned Tb MetRS inh 0 and UBC9 SUMO inh -2.
For COc1ccc2c(c1)C13CCN4CC5=CCOC6CC(=O)N2C1C6C5CC43 (stereo not drawn) the results were Tb MetRS inh 0.
For CC(=O)Cc1c[nH]c2ccccc12 the results were p97 ATPase inh 6, p47phox inh -8, 14-3-3 Bad PPI -6, eIF4E-4G inh 97* and UBC9 SUMO inh 16.
CC(C)CN(CC(C)C)c1ccc(C=C2C(=O)NC(=S)NC2=O)cc1[N+](=O)[O-] was read as p97 ATPase inh 3, p47phox inh -30, 14-3-3 Bad PPI 65, Tb MetRS inh -1, eIF4E-4G inh 62*[fluorescence artefact?] and UBC9 SUMO inh -18.
CN1C2c3ccccc3C3C4c5ccccc5C(C31)C(C2[N+](=O)[O-])N4C (stereo not drawn) was read as p97 ATPase inh 3, p47phox inh 92*, 14-3-3 Bad PPI -6, Tb MetRS inh -1, eIF4E-4G inh 2 and UBC9 SUMO inh 15.
O=c1[nH]c(O)c(/C=C2/C=CC(c3cc(Cl)ccc3Cl)=N2)c(=O)[nH]1 was read as p97 ATPase inh 1, p47phox inh 50*, 14-3-3 Bad PPI 45, Tb MetRS inh 1 and eIF4E-4G inh -13.
O=P(/C=C1\OCc2ccccc21)(Oc1ccccc1)Oc1ccccc1 was read as Tb MetRS inh -1.
For C[C@@H]1CN([C@H](C)CO)C(=O)CCCn2cc(nn2)CO[C@H]1CN(C)C(=O)Oc1cccc2ccccc12 the results were Tb MetRS inh -2.
Screening CCN(CC)c1ccc(/C=N/c2sc3c(c2C#N)C2CCN3CC2)c(O)c1 returned p97 ATPase inh 2, p47phox inh 74*, 14-3-3 Bad PPI -2, Tb MetRS inh 0, eIF4E-4G inh 12 and UBC9 SUMO inh 6.
`CC(=O)OC1CC2OC3C=C(C)CCC3(C)C1(C)C21CO1` (stereo not drawn) gave Tb MetRS inh 0.
For CCCCOc1ccc(CN2CCN(CC)CC2)cc1 the results were p97 ATPase inh 3, p47phox inh -9, 14-3-3 Bad PPI 86*, Tb MetRS inh 0, eIF4E-4G inh 6 and UBC9 SUMO inh 13.
Screening CCCCOc1ccc(CN2CCN(CCO)CC2)cc1 returned p97 ATPase inh 3, p47phox inh -10, 14-3-3 Bad PPI 42, Tb MetRS inh 0, eIF4E-4G inh -1 and UBC9 SUMO inh -11.
CCOc1ccc(C2CC(c3c(O)n(C)c(=O)n(C)c3=O)=NN2)cc1 (stereo not drawn) was read as p97 ATPase inh 5, p47phox inh 61*, 14-3-3 Bad PPI -12, Tb MetRS inh -1, eIF4E-4G inh -1 and UBC9 SUMO inh 6.
Screening Cn1c(O)c(C2=NNC(c3ccc(Cl)cc3)C2)c(=O)n(C)c1=O (stereo not drawn) returned p97 ATPase inh 6, p47phox inh 5, 14-3-3 Bad PPI -10, Tb MetRS inh -1, eIF4E-4G inh 4 and UBC9 SUMO inh 7.
Cc1ccc2c(c1)Oc1ccccc1N=C2 was read as Tb MetRS inh 0.
`CCN1C(=O)/C(=C\c2ccc([N+](=O)[O-])s2)C(=O)NC1=S` gave p97 ATPase inh 5, p47phox inh -12, 14-3-3 Bad PPI 94*, eIF4E-4G inh 24 and UBC9 SUMO inh 20.
For O=C(Cc1ccccc1)N1CCN(CC2CC=CCC2)CC1 (stereo not drawn) the results were p97 ATPase inh 0, p47phox inh -5, 14-3-3 Bad PPI 77*, Tb MetRS inh 0, eIF4E-4G inh 11 and UBC9 SUMO inh 0.

Bioassay records (PubChem)
